SR-BI uptake up: SR-BI HDL lipid transfer activation | CHO ldlA[mSR-BI] cells, DiI-HDL uptake fluorescence, 3 h; 100 = double the neutral-control signal | activation, % at 12.5 µM | 320,000 tested, 0.096% active | AID 504775;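 active means mean replicate activation of at least 60% and every replicate at or above 60%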;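 further: 0% = median plate neutral-control signal and 100% = twice that signal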
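Assay system: CHO ldlA[mSR-BI] cells, LDL receptor-null, SR-BI overexpressing; medium: Ham's F12 with 0.5% BSA, HEPES 25 mM, pH 7.4; also added: DiI-HDL 10 µg/mL; timing: 3 h uptake period with compound, 37 °C; signal: DiI fluorescence, bottom read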
AHR activator: activators of human aryl hydrocarbon receptor; AHR-responsive luciferase reporter cells, luminescence; activation, % at 5 µM; 320,000 tested, 2.5% active; AID 2796; in the data active means activation above about 47%;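 further: 0% = vehicle wells and 100% = reference agonist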
SR-BI DiI inh: blocks mouse SR-BI lipid uptake from DiI-HDL | Q61009 | ldlA[mSR-BI] CHO cells, DiI-HDL uptake fluorescence, 3 h | inhibition, % at 12.5 µM | 320,000 tested, 0.96% active | AID 488896;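 active means mean replicate inhibition of at least 70% and a set share of replicates each scoring 70 or more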;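 further: 0% = median of neutral control wells and 100% = median of positive control wells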
FXN GAA850 act: increases GAA850 frataxin promoter reporter activity | 360,000 tested, 0.56% active | activation, % at 6 µM | HEK293 lucGAA850 FXN promoter luciferase reporter, 24 h; percent of 10 µM SAHA response;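 active means activation above the average of all compounds screened plus 3 SD, cutoff fixed separately per campaign, cut at about 7.5% in these data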;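 further: 0% = DMSO wells and 100% = 10 µM SAHA wells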
ABCB6 inh 2: blocks the human ABCB6 transporter; 360,000 tested, 0.19% active; AID 602162; Q9NP58; fluorescence ratio to DMSO, % at 10 µM; K562-ABCB6 porphyrin accumulation, flow cytometry, 1 h; active compounds read low;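 active means fluorescence ratio to DMSO below 75%, the collection mean minus 3 SD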;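 further: signal is porphyrin accumulated inside mitochondria; 100% equals median channel fluorescence of DMSO control wells; lower ratio means ABCB6 inhibition with less porphyrin fluorescence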
Target sequence (Q9NP58 whole entry, looked up): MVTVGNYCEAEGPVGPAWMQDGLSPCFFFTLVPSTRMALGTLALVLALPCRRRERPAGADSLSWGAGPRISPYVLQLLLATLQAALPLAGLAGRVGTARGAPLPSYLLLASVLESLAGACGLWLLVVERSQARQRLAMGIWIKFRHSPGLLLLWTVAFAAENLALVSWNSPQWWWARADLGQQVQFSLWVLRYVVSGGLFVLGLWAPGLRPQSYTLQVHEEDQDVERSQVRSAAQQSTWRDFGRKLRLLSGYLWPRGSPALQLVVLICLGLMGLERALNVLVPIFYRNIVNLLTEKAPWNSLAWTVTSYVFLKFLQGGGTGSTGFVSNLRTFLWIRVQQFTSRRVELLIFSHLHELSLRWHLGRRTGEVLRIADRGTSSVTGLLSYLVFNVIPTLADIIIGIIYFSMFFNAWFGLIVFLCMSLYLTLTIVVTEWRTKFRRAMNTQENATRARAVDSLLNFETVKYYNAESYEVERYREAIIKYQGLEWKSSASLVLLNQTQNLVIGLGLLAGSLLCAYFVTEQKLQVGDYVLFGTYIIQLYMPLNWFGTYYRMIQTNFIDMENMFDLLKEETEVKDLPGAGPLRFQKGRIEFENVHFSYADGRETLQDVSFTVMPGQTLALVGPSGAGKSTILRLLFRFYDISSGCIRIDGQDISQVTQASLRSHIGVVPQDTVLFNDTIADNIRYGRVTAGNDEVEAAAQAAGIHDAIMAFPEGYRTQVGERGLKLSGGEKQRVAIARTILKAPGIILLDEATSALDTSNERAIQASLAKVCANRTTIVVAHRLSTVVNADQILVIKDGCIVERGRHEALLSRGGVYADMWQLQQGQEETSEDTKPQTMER
HIF act: HIF pathway transcriptional activation; 300,000 tested, 0.32% active; AID 1910; U2OS HRE-luciferase reporter, luminescence; normalized: DMSO 0%, desferrioxamine 100%; activation, % at 7.5 µM (by protocol);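 active means mean activation of at least 10% of the iron chelator positive control signal, with at least half of replicates also reaching 10%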
The depositor's hits bear a star; i = inactive; . = no result shown. The list is not random: actives were taken first. Their share in the collection is about 3.9%.

SMILES	SR-BI uptake up	AHR activator	SR-BI DiI inh	FXN GAA850 act	ABCB6 inh 2	HIF act
Cc1ncc(CO)c(/C=N/NC(=O)c2cc3c(s2)CCCC3)c1O	-104.1	12.2	104.1*	-5.9	95.0	21.9*
OCCNc1nc(-c2cccnc2)nc2ccccc12	28.4	31.2	-28.4	-1.1	94.0	0.0
CCOc1ccc(CCN2C(=O)C(=O)N([C@@H](CC(C)C)CN3CCC[C@H]3CN3C(=O)C(=O)NC[C@@H]3Cc3ccccc3)C[C@@H]2Cc2ccccc2)cc1	.	.	.	.	101.0	.
COc1ccc(NS(=O)(=O)c2ccc(F)c(F)c2F)cc1S(=O)(=O)N1CCOCC1	.	0.5	-15.2	-1.4	99.0	.
COc1ccc(C(=O)CSc2nncn2C)cc1	19.0	2.8	-19.0	1.9	105.0	21.6*
O=C(Nc1nccs1)C(=O)c1c[nH]c2ccccc12	-1.2	59.4*	1.2	4.2	83.0	0.5
CCOC(=O)c1nn(-c2ccc(F)cc2)c(=O)c2c(N)scc12	-44.2	0.5	44.2	1.8	101.0	-0.1
O=C(N/N=C\c1ccccc1)c1cccc(C(=O)N/N=C\c2ccccc2)n1	.	70.5*	.	0.5	98.0	-0.6
CCN(c1ccccc1)S(=O)(=O)c1ccc(NC(=O)c2nc(S(C)(=O)=O)ncc2Cl)cc1	-10.0	-2.8	10.0	-4.3	37.0*	0.7
CC(C)C[C@H](NC(=O)C1(c2ccccc2)CCN(C(=O)[C@H]2CSCN2C(=O)OC(C)(C)C)CC1)C(=O)O	15.6	-4.7	-15.6	-1.2	102.0	0.6
CS(=O)(=O)N1CCn2c1nc1ccccc12	-2.4	-0.4	2.4	0.9	94.0	0.0
CC(=O)Oc1ccc(-c2csc(Nc3cccc(C)n3)n2)cc1	-33.3	14.2	33.3	2.8	96.0	3.1
O=C1NN=COc2ccccc21	17.9	33.7	-17.9	-0.2	95.0	-0.1
CCCCOC(=O)Nc1ccc(N2CCOCC2)cc1	.	5.3	.	1.6	89.0	1.1
CN1/C(=C\C=O)C(C)(C)c2ccccc21	-2.4	63.9*	2.4	1.9	261.0	-0.7
O=C(Nc1ncc2c(n1)-c1ccccc1CC2)c1cccs1	-14.3	63.1*	14.3	1.2	103.0	0.5
COc1cccc(NC(=O)c2ccc3c(c2)CCN3S(C)(=O)=O)c1	-71.1	0.8	71.1*	1.7	100.0	1.3
COc1ccc(N2CCN(C(=S)Nc3ccccc3)CC2)cc1	.	-1.5	.	0.5	97.0	-0.3
O=C(N/N=C/c1ccc(O)cc1)c1cccc(C(F)(F)F)c1	-20.0	15.3	20.0	0.2	93.0	0.0
Clc1ccc(N=c2ssnc2Cl)cc1	6.6	59.5*	-6.6	-0.6	95.0	-1.2
Cc1ccc(Nc2nc3ccccc3s2)c(C)c1	32.2	22.9	-32.2	0.8	94.0	0.2
CCOc1ccccc1NC(=O)c1ccc(S(=O)(=O)N2CCCCC2)cc1	-76.1	9.4	76.1*	-0.1	96.0	-0.2
CS(=O)(=O)c1cccc(C(=O)N(CCc2ccccc2)Cc2cccs2)c1	.	3.1	.	-1.0	105.0	15.0*
CCCCc1ccc(NC(=O)COc2ccc(C(=O)Nc3ccccc3C)cc2)cc1	.	2.9	.	.	.	-1.2
COc1ccc(/C=N/NC(=O)CSCC(=O)Nc2ccccc2)cc1	-4.8	0.5	4.8	0.9	88.0	0.6
SMILES	SR-BI uptake up	AHR activator	SR-BI DiI inh	FXN GAA850 act	ABCB6 inh 2	HIF act
CC(C)CNC(=O)c1cccc(NC(=O)c2ccc3c(c2)C(=O)N(C)C3=O)c1	-81.1	-0.8	81.1*	-0.5	99.0	-0.8
Cc1cccc(-n2cc(-c3ccccc3)[nH]c2=S)c1	-1.1	33.5	1.1	1.1	95.0	6.7
O=C(NC(=S)Nc1ccccc1O)c1cccnc1	1.2	58.3*	-1.2	0.8	105.0	-2.6
COCCNC(=O)c1cc(-c2ccccc2C)n(CC2CC(c3cccc([N+](=O)[O-])c3)=NO2)n1 (configuration not stated)	16.4	2.2	-16.4	1.9	84.0	.
Cc1ccc2c(c1)N(CC(=O)NCCC1=CCCCC1)C(=O)c1cccnc1O2	-2.0	-0.5	2.0	0.0	105.0	0.2
CCn1nc(C)c(/C=N/NC(=O)c2c[nH]c3ccccc23)c1C	18.4	98.8*	-18.4	5.2	97.0	2.5
Cc1cccc(C)c1NC1=NC2(CCCCC2)N=C(N)N1	16.1	4.8	-16.1	2.0	97.0	0.0
O=C(N/N=C/c1ccc(O)cc1O)c1ccc(CN2C(=O)c3cccc4cccc2c34)cc1	-123.6	3.7	123.6*	-5.1	102.0	13.1*
O=C1CC(SC(=Nc2ccccc2)Nc2ccccc2)C(=O)N1c1cccc2ccccc12 (configuration not stated)	-92.8	1.3	92.8*	-7.6	107.0	-0.4
Cc1cc(/C=C2/NC(=S)NC2=O)c(C)n1-c1cccnc1	3.9	37.5	-3.9	4.7	106.0	0.4
O=C(Nc1nc(-c2ccccn2)cs1)c1ccc(S(=O)(=O)N2CCCCC2)cc1	.	33.5	.	.	.	16.2*
CCOC(=O)c1cnc2c(cnn2C)c1NCc1ccc(OC)cc1	-78.7	0.0	78.7*	1.0	99.0	-0.2
c1ccc(-c2nc(NCCCn3ccnc3)c3oc4ccccc4c3n2)cc1	-14.9	82.3*	14.9	1.4	93.0	0.5
COc1ccc(C(=O)Nc2sc(C)c(-c3ccccc3)c2C#N)cc1OC	-85.0	24.1	85.0*	1.5	100.0	0.7
O=C(CSc1nnc(-c2ccncc2)n1Cc1ccco1)Nc1ccccc1Cl	1.8	1.3	-1.8	-0.7	97.0	-0.3
CCOc1ncccc1C(=O)N=c1sccn1C	15.2	60.4*	-15.2	-2.1	94.0	0.1
COc1ccc2oc(=N)c(C(=O)Nc3ccccc3)cc2c1	-60.2	34.5	60.2	2.8	102.0	.
Cc1ccc(Cl)cc1NC(=O)NCc1cccnc1	-9.3	.	9.3	-0.8	99.0	-0.5
COc1ccc(NC(=O)C2CCN(S(=O)(=O)c3ccc4c(c3)CC(C)N4C(C)=O)CC2)cc1OC (configuration not stated)	-39.0	2.5	39.0	1.2	100.0	677.6*
O=C(c1ccco1)N1CCN(C(=O)C2CC2)CC1	67.1*	1.9	-67.1	1.8	100.0	-0.7
O=C(Nc1nc2c(F)cc(F)cc2s1)c1ccccn1	1.6	25.9	-1.6	3.9	84.0	10.4*
COc1ccc(OCC(=O)Nc2cc3oc4ccccc4c3cc2OC)cc1	-47.0	4.3	47.0	0.1	103.0	-0.1
COc1ccc(NC(=O)Cn2c(=O)n(CCC(=O)NCC3CCCO3)c(=O)c3cc(OC)c(OC)cc32)cc1 (configuration not stated)	-8.3	0.3	8.3	0.0	96.0	-0.2
COC(=O)c1ccc(S(=O)(=O)NNC(=O)COc2ccc(C)cc2)cc1	-10.1	4.3	10.1	2.3	102.0	-0.2

Screening data: PubChem BioAssay, several laboratories
